Assays:
Homo sapiens = species on record: Homo sapiens; assay: Selectivity index, ratio of Ki for human cloned adenosine receptor A1 expressed in CHO-K1 cell membrane to Ki for human cloned adenosine receptor A2A expressed in HEK293 cell membrane incubated for 60 mins by microbeta counting method; format: cell-based
Method in brief: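 Ratio Ki(A1)/Ki(A2A). […] Both assays incubated 60 min at 27°C and read by filtration scintillation counting. Ki values from Cheng–Prusoff conversion.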

Adenosine receptor A1 [1] = target: T1, Adenosine receptor A1 (Homo sapiens, UniProt P30542); assay: Displacement of [3H]DPCPX from human cloned adenosine receptor A1 expressed in CHO-K1 cell membranes incubated for 60 mins by microbeta counting method
T1 sequence (P30542 whole entry): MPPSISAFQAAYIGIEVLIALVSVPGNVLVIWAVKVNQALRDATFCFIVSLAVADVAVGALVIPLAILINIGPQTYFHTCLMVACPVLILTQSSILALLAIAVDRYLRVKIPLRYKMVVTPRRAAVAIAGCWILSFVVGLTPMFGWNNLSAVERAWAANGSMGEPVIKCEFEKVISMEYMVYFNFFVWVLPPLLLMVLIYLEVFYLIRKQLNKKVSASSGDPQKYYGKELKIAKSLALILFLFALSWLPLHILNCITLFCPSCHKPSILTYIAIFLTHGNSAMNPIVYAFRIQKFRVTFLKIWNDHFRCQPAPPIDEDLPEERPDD
Method in brief: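 Radioligand [3H]DPCPX at 5 nM. Compounds tested as 10-point three-fold dilution series. Incubation 60 min at 27°C. Read-out by GF/B filtration and scintillation counting. Ki obtained from IC50 by Cheng–Prusoff (Kd 2.28 nM). Mean ± SEM of duplicates.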

Adenosine receptor A2a [2] = target: T2, Adenosine receptor A2a (Homo sapiens, UniProt P29274); assay: Displacement of [3H]CGS21680 from human cloned adenosine receptor A2A expressed in HEK-293 cell membrane incubated for 60 mins by microbeta counting method; format: cell membranes
Method in brief: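 Compounds tested as 10-point three-fold dilution series. Incubation 60 min at 27°C. Bound ligand separated by GF/B filtration, scintillation counted. Mean ± SEM of duplicates.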

Adenosine receptor A2a [3] = target: T2, Adenosine receptor A2a; assay: Agonist activity at human adenosine receptor A2A expressed in HEK293 cells assessed as cAMP accumulation incubated for 30 mins by Eu-cAMP tracer-based Envision plate reader analysis; format: functional, cell-based
Method in brief: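 Intact HEK-293 cells stably expressing human A2A receptor, detached with Versene, resuspended at 300 cells/well in HBSS/HEPES/BSA buffer pH 7.4 with rolipram. Compounds given as 11-point three-fold DMSO dilution series.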

[4] = target: T3, Adenosine receptor A1 (Homo sapiens) (UniProt P30542); assay: Displacement of [3H]DPCPX from human cloned adenosine receptor A1 expressed in CHO-K1 cell membranes at 1 uM incubated for 60 mins by microbeta counting method relative to control
T3 sequence (whole entry): T1 sequence (P30542 whole entry)
Method in brief: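 Human A1 CHO-K1 membranes in Tris-HCl pH 7.4/MgCl2/EDTA buffer with adenosine deaminase. Radioligand [3H]DPCPX at 5 nM. Single compound concentration of 1 μM. Incubation 60 min at 27°C. Filtration then scintillation counting. Result is percent displacement of specific binding.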

Adenosine receptor A2a [5] = target: T2, Adenosine receptor A2a; assay: Displacement of [3H]CGS21680 from human cloned adenosine receptor A2A expressed in HEK-293 cell membrane at 1 uM incubated for 60 mins by microbeta counting method relative to control; format: cell membranes
Method in brief: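 Human A2A HEK-293 membranes in Tris-HCl pH 7.4/MgCl2/EDTA buffer with adenosine deaminase. […] Single compound concentration of 1 μM. Incubation 60 min at 27°C. Filtration then scintillation counting. Result is percent displacement of specific binding.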

Adenosine receptor A1 [6] = target: T1, Adenosine receptor A1; assay: Displacement of [3H]CPX from human adenosine receptor A1 expressed in CHO-K1 cell membranes incubated for 2 hrs by radioligand competitive binding analysis

T2 sequence (P29274 whole entry): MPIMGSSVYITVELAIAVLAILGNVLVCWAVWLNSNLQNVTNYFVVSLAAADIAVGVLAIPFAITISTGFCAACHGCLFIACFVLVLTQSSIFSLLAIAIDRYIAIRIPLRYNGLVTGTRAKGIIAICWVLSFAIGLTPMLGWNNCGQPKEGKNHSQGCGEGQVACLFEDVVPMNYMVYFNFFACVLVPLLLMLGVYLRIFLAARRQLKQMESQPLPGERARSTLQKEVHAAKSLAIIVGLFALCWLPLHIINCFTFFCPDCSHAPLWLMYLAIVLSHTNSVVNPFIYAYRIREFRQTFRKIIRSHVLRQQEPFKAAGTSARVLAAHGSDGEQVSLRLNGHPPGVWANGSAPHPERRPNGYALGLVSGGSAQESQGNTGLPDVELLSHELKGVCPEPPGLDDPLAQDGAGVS

Compound	Ki (Adenosine receptor A1 [1])	Ki (Adenosine receptor A2a [2])	EC50 (Adenosine receptor A2a [3])	inhibition [4]	inhibition (Adenosine receptor A2a [5])	Ki (Adenosine receptor A1 [6])	Ratio Ki (Homo sapiens)
COc1cc(/C=N/Nc2nc(N)c3ncn([C@@H]4O[C@H](CO)[C@@H](O)[C@H]4O)c3n2)ccc1OCc1ccccc1	9140 nM	–	–	–	–	–	91
Nc1nc(N/N=C/c2cccc(OCc3ccccc3)c2)nc2c1ncn2[C@@H]1O[C@H](CO)[C@@H](O)[C@H]1O	13 nM	–	–	–	–	–	0.075
Nc1nc(N/N=C/C2CCCC2)nc2c1ncn2[C@@H]1O[C@H](CO)[C@@H](O)[C@H]1O	5.6 nM	4.1 nM	4.34 nM	–	–	–	1.4
Nc1nc(N/N=C/c2cncs2)nc2c1ncn2[C@@H]1O[C@H](CO)[C@@H](O)[C@H]1O	22 nM	71 nM	–	–	–	–	0.31
Nc1nc(N/N=C/c2cccnc2Cl)nc2c1ncn2[C@@H]1O[C@H](CO)[C@@H](O)[C@H]1O	4.6 nM	8.7 nM	4.6 nM	–	–	–	0.53
N#Cc1ccc(/C=N/Nc2nc(N)c3ncn([C@@H]4O[C@H](CO)[C@@H](O)[C@H]4O)c3n2)cc1	4.1 nM	8.5 nM	15.3 nM	–	–	–	0.5
Nc1nc(N/N=C/c2ccc[nH]2)nc2c1ncn2[C@@H]1O[C@H](CO)[C@@H](O)[C@H]1O	8 nM	8.3 nM	8.52 nM	–	–	–	0.96
Nc1nc(N/N=C/c2ccc(-n3ccnc3)cc2)nc2c1ncn2[C@@H]1O[C@H](CO)[C@@H](O)[C@H]1O	> 10000 nM	–	–	0%	–	–	> 1000
Nc1nc(N/N=C/c2ccc(Br)cn2)nc2c1ncn2[C@@H]1O[C@H](CO)[C@@H](O)[C@H]1O	4.7 nM	239 nM	–	–	–	–	0.02
Nc1nc(N/N=C/c2ccc(-c3ccccn3)cc2)nc2c1ncn2[C@@H]1O[C@H](CO)[C@@H](O)[C@H]1O	7540 nM	–	–	–	–	–	36
Nc1nc(N/N=C/c2ccc(-c3ccccc3)cc2)nc2c1ncn2[C@@H]1O[C@H](CO)[C@@H](O)[C@H]1O	7860 nM	–	–	–	–	–	–
Nc1nc(N/N=C/c2ccc(OCc3ccccc3)c(OCc3ccccc3)c2)nc2c1ncn2[C@@H]1O[C@H](CO)[C@@H](O)[C@H]1O	> 10000 nM	–	–	0%	–	–	> 1000
Nc1nc(N/N=C/c2ccc(C(F)(F)F)cc2C(F)(F)F)nc2c1ncn2[C@@H]1O[C@H](CO)[C@@H](O)[C@H]1O	> 10000 nM	6280 nM	–	0%	–	–	> 1000
N#Cc1ccccc1/C=N/Nc1nc(N)c2ncn([C@@H]3O[C@H](CO)[C@@H](O)[C@H]3O)c2n1	2.9 nM	–	–	–	–	–	–
Nc1nc(N/N=C/c2ccc3ncccc3c2)nc2c1ncn2[C@@H]1O[C@H](CO)[C@@H](O)[C@H]1O	9.8 nM	6.5 nM	5.52 nM	–	–	–	1.5
Nc1nc(N/N=C/c2ccc(Cl)c(C(F)(F)F)c2)nc2c1ncn2[C@@H]1O[C@H](CO)[C@@H](O)[C@H]1O	> 10000 nM	–	–	11%	–	–	> 1000
Nc1nc(N/N=C/c2ccc(-c3ccc(Br)cc3)o2)nc2c1ncn2[C@@H]1O[C@H](CO)[C@@H](O)[C@H]1O	4.5 nM	> 10000 nM	–	–	27%	–	< 0.001
CCN(CC)c1ccc(/C=N/Nc2nc(N)c3ncn([C@@H]4O[C@H](CO)[C@@H](O)[C@H]4O)c3n2)cc1	> 10000 nM	6.4 nM	17.9 nM	0%	–	–	> 1000
CCCOc1ccc(/C=N/Nc2nc(N)c3ncn([C@@H]4O[C@H](CO)[C@@H](O)[C@H]4O)c3n2)cc1	> 10000 nM	224 nM	–	7%	–	–	66
Nc1nc(N/N=C/c2ccc(N3CCOCC3)cc2)nc2c1ncn2[C@@H]1O[C@H](CO)[C@@H](O)[C@H]1O	2.5 nM	–	–	–	–	–	0.003
Nc1nc(N/N=C/c2ccc(OCc3ccc(F)cc3)cc2)nc2c1ncn2[C@@H]1O[C@H](CO)[C@@H](O)[C@H]1O	70 nM	–	4.05 nM	–	–	–	12.5

Second part, led by results:

Ki (Adenosine receptor A1 [1])	Ki (Adenosine receptor A2a [2])	EC50 (Adenosine receptor A2a [3])	inhibition [4]	inhibition (Adenosine receptor A2a [5])	Ki (Adenosine receptor A1 [6])	Compound	Ratio Ki (Homo sapiens)
12 nM	18 nM	1.1 nM	–	–	–	CCCCc1nc(/C=N/Nc2nc(N)c3ncn([C@@H]4O[C@H](CO)[C@@H](O)[C@H]4O)c3n2)c(Cl)[nH]1	0.67
37 nM	–	–	–	–	–	Nc1nc(N/N=C/c2ccc(C(F)(F)F)cc2)nc2c1ncn2[C@@H]1O[C@H](CO)[C@@H](O)[C@H]1O	0.6
6940 nM	–	–	–	–	–	CCOc1cc(/C=N/Nc2nc(N)c3ncn([C@@H]4O[C@H](CO)[C@@H](O)[C@H]4O)c3n2)ccc1O	5
2 nM	17.5 nM	10.2 nM	–	–	–	CCCCC/C=C/C=C/C=N/Nc1nc(N)c2ncn([C@@H]3O[C@H](CO)[C@@H](O)[C@H]3O)c2n1	0.11
> 10000 nM	–	–	0%	–	–	Nc1nc(N/N=C/c2ccc(N(c3ccccc3)c3ccccc3)cc2)nc2c1ncn2[C@@H]1O[C@H](CO)[C@@H](O)[C@H]1O	> 1000
> 10000 nM	> 10000 nM	–	0%	8%	–	CSCC/C=N/Nc1nc(N)c2ncn([C@@H]3O[C@H](CO)[C@@H](O)[C@H]3O)c2n1	–
> 10000 nM	–	–	0%	–	–	CC(=O)Nc1ccc(/C=N/Nc2nc(N)c3ncn([C@@H]4O[C@H](CO)[C@@H](O)[C@H]4O)c3n2)cc1	> 1000
–	–	–	–	–	> 16500 nM	CNC(=O)c1cnn(-c2nc(N)c3ncn([C@@H]4O[C@H](CO)[C@@H](O)[C@H]4O)c3n2)c1 [REGADENOSON ANHYDROUS]	–
9500 nM	6.3 nM	1.38 nM	–	–	–	CC(/C=N/Nc1nc(N)c2ncn([C@@H]3O[C@H](CO)[C@@H](O)[C@H]3O)c2n1)Cc1ccc(C(C)C)cc1 (some centres not stated)	1430
> 10000 nM	5490 nM	–	0%	–	–	COc1cc(/C=N/Nc2nc(N)c3ncn([C@@H]4O[C@H](CO)[C@@H](O)[C@H]4O)c3n2)cc(OC)c1OC	> 1000
5.1 nM	6620 nM	–	–	–	–	Nc1nc(N/N=C/c2ccc(N3CCCC3)cc2)nc2c1ncn2[C@@H]1O[C@H](CO)[C@@H](O)[C@H]1O	0.00077
2.6 nM	1450 nM	–	–	–	–	COc1ccc(/C=N/Nc2nc(N)c3ncn([C@@H]4O[C@H](CO)[C@@H](O)[C@H]4O)c3n2)cn1	0.0018
